From PubChem
Hits are enriched below; roughly 2.6% of the tested compounds scored in any of these assays.
MEKK2mut PB1 HTS: signal of MEK5 binding to mutant human MEKK2 PB1 domain | AID 1530 | percent response, % at 10 µM | bead flow cytometry, Alexa488-MEK5 binding to MEKK2 mutant | hit rate 0.35% among 290,000; in the data active = percent response above about 24%, passing the limit was not always enough
MEKK2wt PB1 HTS: raises or lowers MEK5 binding to wildtype human MEKK2 PB1 domain | bead flow cytometry, Alexa488-MEK5 binding to MEKK2 WT; actives lie on both sides | hit rate 1.1% among 290,000 | Q9Y2U5 | binding response (% of control), % at 10 µM; in the data active = binding response below about 67% or above about 130%
Lipid droplet: hepatic lipid droplet formation modulation. AML12 mouse hepatocytes, oleate lipid droplets, BODIPY imaging. inhibition, % at 6.5 µM. hit rate 0.4% among 240,000;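 active = lipid droplet intensity inhibited by at least 50%, with more than 500 cells counted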
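Technique: fluorescence imaging, 20x objective, two fields per well / Assay system: AML12 hepatocytes (mouse) / Measure: % inhibition of lipid droplet signal / Doses: 6.5 µM single-point dosing / Incubation: overnight exposure / Reagent: 100 µM oleic acid challenge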
MEKK3 PB1 HTS: modulators (inhibitors or enhancers) of MEK5 binding to human MEKK3 PB1 domain | binding response (% of control), % at 10 µM | hit rate 1.4% among 290,000 | AID 1529 | bead-based flow cytometry, Alexa488-MEK5 binding to MEKK3; actives lie on both sides; 0 = blocked by unlabeled MEK5, 100 = vehicle | Q99759;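 active = binding response more than 3 SD above or below the average of its plate-row segment, actives on both sides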;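 note: Alexa488 bead fluorescence after subtracting the streptavidin-only scavenger bead signal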
Target sequence (Q99759 whole entry, looked up, the tested form may be a part): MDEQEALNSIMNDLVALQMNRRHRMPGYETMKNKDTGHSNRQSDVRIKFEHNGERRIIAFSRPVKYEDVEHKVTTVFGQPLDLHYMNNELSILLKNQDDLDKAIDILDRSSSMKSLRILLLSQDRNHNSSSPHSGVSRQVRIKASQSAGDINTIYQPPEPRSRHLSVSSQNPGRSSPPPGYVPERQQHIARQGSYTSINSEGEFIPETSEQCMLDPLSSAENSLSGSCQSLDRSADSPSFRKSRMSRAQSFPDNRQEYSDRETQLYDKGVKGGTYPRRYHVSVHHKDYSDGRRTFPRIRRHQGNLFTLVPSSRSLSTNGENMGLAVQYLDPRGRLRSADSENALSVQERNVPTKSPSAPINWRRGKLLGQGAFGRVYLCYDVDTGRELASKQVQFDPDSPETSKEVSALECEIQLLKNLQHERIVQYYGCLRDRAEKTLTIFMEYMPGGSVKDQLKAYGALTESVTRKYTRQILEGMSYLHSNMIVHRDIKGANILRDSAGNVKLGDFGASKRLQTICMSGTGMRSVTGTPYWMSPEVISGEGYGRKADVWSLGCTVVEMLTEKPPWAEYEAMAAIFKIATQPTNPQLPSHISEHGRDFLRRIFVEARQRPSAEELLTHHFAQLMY
MEKK2wt confirm: raises or lowers MEK5 binding to wildtype human MEKK2, retest | shares compounds with MEKK3 PB1 HTS | bead flow cytometry, Alexa488-MEK5 binding to MEKK2 WT; actives lie on both sides | binding response (% of control), % at 10 µM | hit rate 2.4% among 5,900; in the data active = binding response below about 16% or above about 210%; inactive = in between
MEKK2mut-MEK5: signal of MEK5 binding to mutant human MEKK2, retest; shares compounds with MEKK3 PB1 HTS; bead flow cytometry, Alexa488-MEK5 binding to MEKK2 mutant; percent response, % at 10 µM; hit rate 2% among 5,900; in the data active = percent response mostly above about 71%, no sharp cut-off; inactive = mostly below about 38%;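 note: higher means compound restores mutant binding toward wildtype level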
MEKK3 confirm: confirmation of inhibitors of MEK5 binding to human MEKK3. shares compounds with MEKK3 PB1 HTS. bead flow cytometry, Alexa488-MEK5 binding to MEKK3; hits give low values. binding response (% of control), % at 10 µM. hit rate 1.8% among 5,900;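 active = binding response below 72% of control, or above a set upper limit, though filed actives all read lower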;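 note: lower values mean stronger disruption of MEK5 binding to MEKK3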
Large screens that a line does not name were inactive (follow-up assays come after a bar, where shown); [ ] = another dose, or the depositor's remark.

COc1ccccc1S(=O)(=O)Cc1ccc(C(=O)NCCN2CCCCCC2)o1	MEKK2wt PB1 HTS 135 | MEKK2wt confirm inactive | MEKK2mut-MEK5 inactive | MEKK3 confirm inactive
CCCc1cc(C(=O)NNC(=S)Nc2cccc(C)c2)cs1	MEKK3 PB1 HTS 129.0 | MEKK2wt confirm inactive | MEKK2mut-MEK5 inactive | MEKK3 confirm inactive
CC(=O)OC1OCCOC1NC(=S)Nc1cccc(C(F)(F)F)c1 (configuration not stated)	none
OC1(c2ccc3ccccc3c2)CCN(Cc2ccccc2)C1 (configuration not stated)	MEKK2mut PB1 HTS 28.0 | MEKK2wt confirm inactive | MEKK2mut-MEK5 inactive | MEKK3 confirm inactive
COc1ccc(-n2c(=S)[nH]c3cc(C(=O)Nc4ccc(OC)c(OC)c4)ccc3c2=O)cc1	MEKK3 PB1 HTS 140.0 | MEKK2wt confirm inactive | MEKK2mut-MEK5 inactive | MEKK3 confirm inactive
Cc1ccc(CNC(=O)CN(C2CCCCC2)S(C)(=O)=O)cc1	MEKK2wt PB1 HTS 55[inhibitor], MEKK3 PB1 HTS 67[inhibitor] | MEKK2wt confirm inactive | MEKK2mut-MEK5 inactive | MEKK3 confirm inactive
CCOC(=O)Cc1ncccc1C(=O)Nc1ccc(Oc2ccccc2)cc1	none
CN(CC(=O)Nc1cccc(F)c1)C(=O)CC1CC2CCC1C2 (configuration not stated)	none
Cc1cc(NS(=O)(=O)c2ccc(NC(=O)CSc3nnc(-c4ccco4)n3N)cc2)nc(C)n1	none
COc1cccc(NC(=O)C2CCC(CNS(=O)(=O)c3cccs3)CC2)c1 (configuration not stated)	none
CCOC(=O)N1CCN(C(=O)CSc2ccc(-c3ccc(OC)c(OC)c3)nn2)CC1	none
CC(=O)CSc1cc(C)nc2c(-c3ccccc3)c(C)nn12	MEKK3 PB1 HTS 129 | MEKK2wt confirm inactive | MEKK2mut-MEK5 inactive | MEKK3 confirm inactive
COC(=O)CCC(=O)OC1(C)C(=O)C2=CN(CCCOC(C)C)C(c3ccc(OC)cc3)=CC2=C(Br)C1=O (configuration not stated)	MEKK2wt PB1 HTS -8.0[inhibitor] | MEKK2wt confirm inactive | MEKK2mut-MEK5 inactive | MEKK3 confirm inactive
N#CC1=C(N)NC(SCC(=O)O)=C(C#N)C12CCCC2	none (no result: Lipid droplet)
Cc1cccc(NC(=O)CCCC(=O)OC(C)C(=O)c2ccccc2)c1 (configuration not stated)	none
CCOC(=O)c1c(NC(=O)C(=O)N/N=C/c2ccccc2OC)sc2c1CCCCC2	none
CC(C)(c1ccccc1)c1ccc(OCC(O)CNC2CCN(Cc3ccccc3)CC2)cc1 (configuration not stated)	MEKK2mut PB1 HTS 62, MEKK2wt PB1 HTS 252 | MEKK2wt confirm inactive | MEKK2mut-MEK5 inactive | MEKK3 confirm inactive
Cc1ccc(O)c(NC(=O)C2=CC(c3cccs3)=NS(=O)(=O)N2C)c1	Lipid droplet inconclusive
COCCN(C(=O)Nc1ccc(OC)cc1OC)C1CCN(C(C)C)CC1	MEKK3 PB1 HTS 81[inhibitor] | MEKK2wt confirm inactive | MEKK2mut-MEK5 inactive | MEKK3 confirm inactive
O=C(Cn1cnc2ccccc2c1=O)Nc1nnc(C2CC2)s1	none
CCOc1ccc(S(=O)(=O)Oc2ccc3ccccc3c2)cc1	MEKK3 PB1 HTS 148 | MEKK2wt confirm inactive | MEKK2mut-MEK5 inactive | MEKK3 confirm inactive
COc1ccc(/C=N/Nc2cc(C)nc3c(C)cccc23)cc1	MEKK2mut PB1 HTS 71.0, MEKK2wt PB1 HTS 279.0 | MEKK2wt confirm inactive | MEKK2mut-MEK5 inactive | MEKK3 confirm inactive
N=C1S/C(=C\c2ccccc2F)C(=O)N1c1ccc(F)cc1	none
Cc1ccc(CCN2C(=O)CCC2(C)C(=O)NC2CCCC2)cc1 (configuration not stated)	none
C#CCOCCOCCOCCNc1nc(N2CCN(C(=O)C([C@@H](C)CC)n3cc(C(N)CC(C)C)nn3)CC2)nc(N2CCN(C(=O)[C@H](CCC(=O)O)n3cc(C(N)CC(C)C)nn3)CC2)n1 (some centres not stated)	none
OC1(c2cccc(F)c2)CCN(Cc2ccncc2)CC1	none (no result: Lipid droplet)
COc1ccc(-c2nnn(CC(=O)NC3CCCc4ccccc43)n2)cc1OC (configuration not stated)	MEKK3 PB1 HTS 122.0 (no result: Lipid droplet) | MEKK2wt confirm inactive | MEKK2mut-MEK5 inactive | MEKK3 confirm inactive
C#CCOCCOCCOCCNc1nc(N2CCN(C(=O)[C@H](CCCCN)n3cc(CCCC)nn3)CC2)nc(N2CCN(C(=O)[C@H](CCCCN)n3cc(CCCC)nn3)CC2)n1	MEKK2wt PB1 HTS 159 | MEKK2wt confirm inactive | MEKK2mut-MEK5 inactive | MEKK3 confirm inactive
CCc1cc2c(cc3c(=O)n(CC(=O)NCCCN4CCCCCC4)nc(CC)n32)s1	none
O=C(CN1CCN(c2ccccc2Cl)CC1)NC1CCCc2ccccc21 (configuration not stated)	MEKK3 PB1 HTS 129.0 | MEKK2wt confirm inactive | MEKK2mut-MEK5 inactive | MEKK3 confirm inactive
CC(C)c1ccc(OCCCN2CCCC2)cc1	MEKK2mut PB1 HTS 26 | MEKK2wt confirm inactive | MEKK2mut-MEK5 inactive | MEKK3 confirm inactive
COc1ccc(NC(=O)COC(=O)c2ccc([N+](=O)[O-])o2)cc1Cl	MEKK3 PB1 HTS 131 | MEKK2wt confirm inactive | MEKK2mut-MEK5 inactive | MEKK3 confirm inactive
CCN(CC)c1ccc(/C=N/Nc2ccccc2)c(O)c1	MEKK2wt PB1 HTS 136 (no result: Lipid droplet) | MEKK2wt confirm inactive | MEKK2mut-MEK5 inactive | MEKK3 confirm inactive
COc1cc(N2CCCC2)c(OC)cc1/C=C(/C#N)c1ccc(Br)cc1	MEKK2mut PB1 HTS 189 | MEKK2wt confirm inactive | MEKK2mut-MEK5 inactive | MEKK3 confirm inactive
CN1CCc2c(sc3nc(SCC(N)=O)n(-c4ccccc4)c(=O)c23)C1	MEKK2mut PB1 HTS 79.0 | MEKK2wt confirm inactive | MEKK2mut-MEK5 inactive | MEKK3 confirm inactive
COc1ccc(-n2c(=S)[nH]c3cc(C(=O)Nc4cccc(C)c4)ccc3c2=O)cc1	MEKK3 PB1 HTS 155.0 | MEKK2wt confirm inactive | MEKK2mut-MEK5 inactive | MEKK3 confirm inactive
Cc1nn(C)cc1C(C(=O)NC1CCCCC1)N(Cc1ccccc1Cl)C(=O)c1cnccn1 (configuration not stated)	none
CCCCCc1cc(=O)oc2c(C(CCN(CC)CC)c3cc(OC)c(OC)c(OC)c3)c(OC)cc(OC)c12 (configuration not stated)	MEKK2mut PB1 HTS 34.0, MEKK2wt PB1 HTS 218.0 | MEKK2wt confirm inactive | MEKK2mut-MEK5 inactive | MEKK3 confirm inactive
Cc1ccccc1C(=O)Oc1ccccc1N1C(=O)C2CC=CCC2C1=O (configuration not stated)	none
CC(=O)OC1OCCOC1NC(=S)NCc1ccco1 (configuration not stated)	MEKK3 PB1 HTS 1.0[inhibitor] (no result: MEKK2wt PB1 HTS) | MEKK2wt confirm inactive | MEKK2mut-MEK5 inactive | MEKK3 confirm inactive
COCCNC(=O)c1ccc(Cl)c(S(=O)(=O)Nc2cccc(C)c2C)c1	none
CC(C)CCn1c(Br)nc2c1c(=O)n(CC(N)=O)c(=O)n2C	MEKK2wt PB1 HTS 2.0[inhibitor], MEKK3 PB1 HTS 2.0[inhibitor] (no result: Lipid droplet) | MEKK2wt confirm inactive | MEKK2mut-MEK5 inactive | MEKK3 confirm inactive
CCc1ccc(/C=N/NC(=O)C(=O)NCCCN2CCOCC2)cc1	none
CC1(OC(=O)CCc2ccccc2)C(=O)C=C2C=C(c3ccc(C#N)cc3)N(Cc3ccccc3)C=C2C1=O (configuration not stated)	none
CCC(C)n1c(SCC(=O)NC(=O)Nc2ccc3c(c2)OCCO3)nc2ccccc2c1=O (configuration not stated)	none
